From ChEMBL document CHEMBL1150797 (Antimicrob Agents Chemother, 2007)

Columns and labels:
[1] = AUC (0 to 24 hrs) in tuberculosis patient at 1500 mg, po coadministered with 600 mg, po rifampin; format: ADME, organism-based; parameters: dose 1500 mg, time < 24 hr, route oral; conditions: human, plasma
Procedure, shortened: (§1)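 Venous plasma was drawn predose and at 1, 1.5, 2, 2.5, 3, 4, 6 and 12 h. Assay: solid-phase extraction, HPLC-UV at 266 nm, LLOQ 0.1 mg/liter. Cmax and Tmax were observed values; noncompartmental analysis gave t1/2 as 0.693/β and AUC0-24 by linear-log trapezoid with C24 extrapolated.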

[2] = AUC (0 to 24 hrs) in tuberculosis patient at 1500 mg, po coadministered with 450 mg, po rifampin; format: ADME, organism-based; parameters: time < 24 hr, dose 1500 mg, route oral; conditions: human, plasma; procedure, shortened: as §1
[3] = Cmax in tuberculosis patient at 1500 mg, po coadministered with 600 mg, po rifampin; format: ADME, organism-based; parameters: dose 1500 mg, route oral; conditions: human, in vivo; procedure, shortened: as §1
[4] = Cmax in tuberculosis patient at 1500 mg, po coadministered with 450 mg, po rifampin; format: ADME, organism-based; parameters: dose 1500 mg, route oral; conditions: human, in vivo; procedure, shortened: as §1
[5] = Tmax in tuberculosis patient at 1500 mg, po coadministered with 600 mg, po rifampin; format: ADME, organism-based; conditions: human, in vivo; procedure, shortened: as §1
[6] = Tmax in tuberculosis patient at 1500 mg, po coadministered with 450 mg, po rifampin; format: ADME, organism-based; conditions: human, in vivo; procedure, shortened: as §1
[7] = Half life in tuberculosis patient at 1500 mg, po coadministered with 600 mg, po rifampin; format: ADME, organism-based; conditions: human, in vivo; procedure, shortened: as §1
[8] = Half life in tuberculosis patient at 1500 mg, po coadministered with 450 mg, po rifampin; format: ADME, organism-based; conditions: human, in vivo; procedure, shortened: as §1
[9] = AUC (0 to 24 hrs) in tuberculosis patient at 750 mg, po coadministered with 600 mg, po rifampin; format: ADME, organism-based; parameters: time < 24 hr, dose 750 mg, route oral; conditions: human, plasma
Procedure, shortened: (§2)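 Plasma was sampled predose and at 1–12 h (nine points). Assay: spiked with internal standard, chloroform extraction, derivatization, HPLC-UV at 215 nm, LLOQ 0.05 mg/liter. Noncompartmental analysis: Cmax and Tmax observed, t1/2 = 0.693/β, AUC0-24 by linear-log trapezoid.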

[10] = AUC (0 to 24 hrs) in tuberculosis patient at 750 mg, po coadministered with 450 mg, po rifampin; format: ADME, organism-based; parameters: dose 750 mg, time < 24 hr, route oral; conditions: human, plasma; procedure, shortened: as §2
Homo sapiens [11] = experiment: Cmax in tuberculosis patient at 750 mg, po coadministered with 600 mg, po rifampin; format: ADME, organism-based; parameters: dose 750 mg, route oral; conditions: in vivo; procedure, shortened: as §2
Homo sapiens [12] = experiment: Cmax in tuberculosis patient at 750 mg, po coadministered with 450 mg, po rifampin; format: ADME, organism-based; parameters: dose 750 mg, route oral; conditions: in vivo; procedure, shortened: as §2
[13] = Tmax in tuberculosis patient at 750 mg, po coadministered with 600 mg, po rifampin; format: ADME, organism-based; conditions: human, in vivo; procedure, shortened: as §2
[14] = Tmax in tuberculosis patient at 750 mg, po coadministered with 450 mg, po rifampin; format: ADME, organism-based; conditions: human, in vivo; procedure, shortened: as §2
[15] = Half life in tuberculosis patient at 750 mg, po coadministered with 600 mg, po rifampin; format: ADME, organism-based; conditions: human, in vivo; procedure, shortened: as §2
[16] = Half life in tuberculosis patient at 750 mg, po coadministered with 450 mg, po rifampin; format: ADME, organism-based; conditions: human, in vivo; procedure, shortened: as §2
[17] = Apparent clearance in tuberculosis patient at 450 mg, po; format: ADME, organism-based; conditions: human, in vivo
[18] = Apparent volume of distribution in tuberculosis patient at 450 mg, po; format: ADME, organism-based; conditions: human, in vivo, read-out: Vc/F
[19] = Apparent volume of distribution in tuberculosis patient at 600 mg, po; format: ADME, organism-based; conditions: human, in vivo, read-out: Vc/F
[20] = Cmax in human tuberculosis patient at 600 mg, po; conditions: in vivo
[21] = Apparent clearance in tuberculosis patient at 600 mg, po; format: ADME, organism-based; conditions: human, in vivo
Homo sapiens [22] = experiment: Tmax in tuberculosis patient at 600 mg, po; format: ADME, organism-based; conditions: in vivo
[23] = Tmax in tuberculosis patient at 450 mg, po; format: ADME, organism-based; conditions: human, in vivo
Homo sapiens [24] = experiment: Tmax in tuberculosis patient assessed as desacetylrifampin level at 450 mg, po; format: ADME, organism-based; conditions: in vivo
Homo sapiens [25] = experiment: Tmax in tuberculosis patient assessed as desacetylrifampin level at 600 mg, po; format: ADME, organism-based; conditions: in vivo
clinical [26] = conditions: human, plasma, po, 450 mg
clinical [27] = conditions: human, plasma, po, 600 mg

In the case of `NC(=O)c1cnccn1` [PYRAZINAMIDE], the AUC(0-t) at 24 h [1] was 514 µg·h/mL, the AUC(0-t) at 24 h [2] was 473 µg·h/mL and the Cmax [3] was 46000 ng/mL. The Cmax [4] was 43800 ng/mL, the Tmax [5] was 2.5 h and the Tmax [6] was 2.75 h. For the same compound, the half-life [7] was 414 min and the half-life [8] was 396 min.

`CC[C@@H](CO)NCCN[C@@H](CC)CO` [ETHAMBUTOL] gave an AUC(0-t) at 24 h [9] of 14700 ng·h/mL, an AUC(0-t) at 24 h [10] of 14400 ng·h/mL and a Cmax (Homo sapiens [11]) of 2.3 h. The Cmax (Homo sapiens [12]) was 2.4 h, the Tmax [13] was 2.5 h and the Tmax [14] was 2.5 h. The half-life [15] was 276 min and the half-life [16] was 252 min.

`CO[C@H]1/C=C/O[C@@]2(C)Oc3c(C)c(O)c4c(O)c(c(/C=N/N5CCN(C)CC5)c(O)c4c3C2=O)NC(=O)/C(C)=C\C=C\[C@H](C)[C@H](O)[C@@H](C)[C@@H](O)[C@@H](C)[C@H](OC(C)=O)[C@@H]1C` [RIFAMPIN] showed a CL/F [17] of 153 mL/min, a Vd/F [18] of 25.3 L and a Vd/F [19] of 23.3 L. It also gave a Cmax [20] of 15600 ng/mL, a CL/F [21] of 125 mL/min and a Tmax (Homo sapiens [22]) of 1 h. It also gave a Tmax [23] of 2 h, a Tmax (Homo sapiens [24]) of 4 h and a Tmax (Homo sapiens [25]) of 4 h. It also gave an AUC(0-t) at 24 h (clinical [26]) of 48500 ng·h/mL and an AUC(0-t) at 24 h (clinical [27]) of 79700 ng·h/mL.
